# Source: article PMC5628144 (Phytotherapy research : PTR, 2017)
# “And” between values parts separate entries of the source, which are not always exact repeats. Equal values may be shown once.
# How the values were obtained:
# c-Met kinase = c-Met kinase (Homo sapiens, UniProt P08581); assay: Cell-free Z'-LYTE kinase assay, c-Met phosphorylation inhibition; assay type: biochemical; conditions: for % c-Met Inhibition using Cell-Free assay (5 µM dose): single 5 µM dose; for IC50: read-out: c-Met phosphorylation inhibitory IC50, various doses
# Outline: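 Purified c-Met kinase domain, pre-phosphorylated in vitro, in a Z'-LYTE Tyr6 peptide kit. Reactions held kinase buffer, 200 µM ATP, 4 µM Tyr6 peptide, 2500 ng mL⁻¹ c-Met and test compound, run 1 h at rt. Protease development solution then added for 1 h. Read-out was the 445/520 nm fluorescence ratio. Screen at 5 µM, then various doses, N=3/dose. IC50 from non-linear regression.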
# [1] = test system: MDA-MB-231 breast cancer cells; assay: MTT cell proliferation assay, HGF-induced, MDA-MB-231; assay type: cell-based, human; conditions: 48 h
# Outline: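 MDA-MB-231 cells were seeded at 1×10⁴/well (6 wells/group) in RPMI-1640 with 10% FBS overnight. They were PBS-washed and treated for 48 h at 37°C in serum-free RPMI with 40 ng/mL HGF and 10 or 40 µM test compound, or DMSO vehicle. MTT 1 mg mL⁻¹ for 4 h, DMSO solubilisation, A570. Cell number came from a standard curve, and % survival was taken relative to DMSO wells.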
# MDA-MB-231 cells = assay: Wound-healing scratch assay; assay type: cell-based, human; conditions: read-out: IC50, HGF-induced cell migration; WHA, MDA-MB-231, 24 h, 40 ng/mL HGF
# Outline: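 Scratch wounds were made with a pipette tip in overnight confluent MDA-MB-231 monolayers, then rinsed with PBS and RPMI. Test compound at various doses in serum-free medium with 40 ng/mL HGF, in triplicate, for 24 h. Cells were fixed and Giemsa-stained, and wound width measured at 0 and 24 h. % migration calculated against DMSO-treated wells, with IC50 by non-linear regression. Oleocanthal 10 µM was the positive control.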
# [2] = test system: MDA-MB-468 breast cancer cells; assay: MTT cell proliferation assay, HGF-induced, MDA-MB-468; assay type: cell-based, human; conditions: MDA-MB-468, various doses
# Outline: (§1)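 MDA-MB-468, MCF-7 or BT-474 cells were seeded at 1×10⁴/well (6 wells/group) in RPMI-1640 with 10% FBS and left overnight at 37°C, 5% CO₂. After a PBS wash they got serum-free RPMI with 40 ng/mL HGF plus test compound at various doses, or DMSO (≤0.1%), for 48 h. MTT (1 mg mL⁻¹) for 4 h, formazan dissolved in DMSO, A570. IC50 by non-linear regression.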
# [3] = test system: MCF-7 breast cancer cells; assay: MTT cell proliferation assay, HGF-induced, MCF-7; assay type: cell-based, human; conditions: MCF-7, various doses
# Outline: as §1
# [4] = test system: BT-474 breast cancer cells; assay: MTT cell proliferation assay, HGF-induced, BT-474; assay type: cell-based, human; conditions: BT-474, various doses
# Outline: as §1
# c-Met kinase, sequence (P08581 1078-1345 limits assumed): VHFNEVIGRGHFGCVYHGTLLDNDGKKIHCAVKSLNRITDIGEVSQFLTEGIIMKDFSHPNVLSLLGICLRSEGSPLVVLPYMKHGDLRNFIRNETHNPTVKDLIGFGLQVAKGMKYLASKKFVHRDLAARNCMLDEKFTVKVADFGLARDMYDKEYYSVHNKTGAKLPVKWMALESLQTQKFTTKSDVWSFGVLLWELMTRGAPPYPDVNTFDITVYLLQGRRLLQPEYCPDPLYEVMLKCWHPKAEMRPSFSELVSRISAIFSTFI
% c-Met Inhibition using Cell-Free assay (5 µM dose) (c-Met kinase) [%],Compound,% Survival Inhibition ([1]; 10 µM),% Survival Inhibition ([1]; 40 µM),IC50 (c-Met kinase) [µM],IC50 (MDA-MB-231 cells) [µM],HGF-induced proliferation [2],HGF-induced proliferation [3],HGF-induced proliferation [4]
0,premnoside B [Compound 6],10%,13%,,,,,
0,premnoside E [Compound 4],,7%,,,,,
0,premnoside G [Compound 5],,20%,,,,,
0,premnoside C [Compound 7],13%,18%,,,,,
10.9,6-O-α-L-(3″-O-trans-p-coumaroyl-4″-O-trans-caffeoyl)-rhamnopyrano-sylcatalpol [Compound 3],27%,30%,,,,,

# The next lines start with the compound.
Compound,% c-Met Inhibition using Cell-Free assay (5 µM dose) (c-Met kinase) [%],% Survival Inhibition ([1]; 10 µM),% Survival Inhibition ([1]; 40 µM),IC50 (c-Met kinase) [µM],IC50 (MDA-MB-231 cells) [µM],HGF-induced proliferation [2],HGF-induced proliferation [3],HGF-induced proliferation [4]
"C[C@@H]1O[C@@H](O[C@H]2[C@@H]3C=CO[C@@H](O[C@@H]4O[C@H](CO)[C@@H](O)[C@H](O)[C@H]4O)[C@@H]3[C@@]3(CO)O[C@@H]23)[C@H](O)[C@H](OC(=O)/C=C/c2ccc(O)cc2)[C@H]1OC(=O)/C=C/c1ccc(O)cc1 (relative stereo) [Compound 1, 6-O-α-L-(3″,4″-di-O-trans-p-coumaroyl) rhamnopyranosylcatalpol]",0,,26%,,,,,
"COc1ccc(C=CC(=O)OC2C(C)OC(OC3C4C=COC(OC5OC(CO)C(O)C(O)C5O)C4C4(CO)OC34)C(O)C2OC(=O)C=Cc2ccc(OC)cc2)cc1 [Compound 2, 6-O-α-L-(3″,4″-di-O-trans-p-methoxycinnamoyl)-rhamnopyranosylcatalpol]",0,,17%,,,,,
"C[C@@H]1O[C@@H](OC(=O)/C=C/c2ccc(O)cc2)[C@H](O)[C@H](OC(=O)/C=C/c2ccc(O)c(O)c2)[C@H]1O (relative stereo) [Compound 10, 1-O-trans-p-coumaroyl-3-O-trans-caffeoyl-α-L-rhamnopyranose]",38.8,28% and 28.2%,49% and 49.2%,12.7,8.1,,,
"C[C@@H]1O[C@@H](OC(=O)/C=C/c2ccc(O)cc2)[C@H](OC(=O)/C=C/c2ccc(O)c(O)c2)[C@H](O)[C@H]1O (relative stereo) [Compound 9, 1-O-trans-p-coumaroyl-2-O-trans-caffeoyl-α-L-rhamnopyranose]",,50% and 51.3%,80% and 79.3%,2.5,0.98,dose-dependent suppression,dose-dependent suppression,dose-dependent suppression
"COc1ccc(/C=C/C(=O)O[C@@H]2[C@@H](O)[C@@H](O)[C@H](O[C@H]3[C@@H]4C=CO[C@@H](O[C@@H]5O[C@H](CO)[C@@H](O)[C@H](O)[C@H]5O)[C@@H]4[C@@]4(CO)O[C@@H]34)O[C@H]2C)cc1 [Compound 8, 6-O-α-L-(4”-O-p-methoxycinnamoyl) rhamnopyranosylcatalpol]",56.7,32%,61% and 61.3%,6.9,13.5,,,
